Test results as given in ChEMBL document CHEMBL4346672, “Antimicrobial and KPC/AmpC inhibitory activity of functionalized benzosiloxaboroles” (Eur J Med Chem, 2019).
Converted amounts (≈) assume the structure as drawn. The source made the active and inactive calls. The calls are words filed in the database; no cut-off is given here.

test system: Staphylococcus aureus; assay: Antibacterial activity against Staphylococcus aureus ATCC 6538P assessed as diameter of zone inhibition measured after 18 hrs by CLSI disc diffusion method; format: functional; details: not given
In short: (§1)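 Disc diffusion on Mueller-Hinton II agar. Compounds dissolved in DMSO. Strains stored at -80 °C and subcultured twice on tryptic soy agar before testing. Inhibition zones read after 35 °C, 18 h.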

Row | Structure (SMILES) | diameter of the inhibition zone (DIZ) [mm]
1 | C[Si]1(C)OB(O)c2ccc(C(F)(F)F)cc21 | 20

test system: Pseudomonas aeruginosa; assay: Antibacterial activity against Pseudomonas aeruginosa ATCC 27853 measured after 18 hrs by CLSI broth dilution method; format: functional; details: ATCC 27853, 18 h
In short: (§2)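 Broth MIC in Mueller-Hinton II broth following CLSI, compounds dissolved in DMSO. Strains subcultured twice on tryptic soy agar before testing. Growth read after 35 °C, 18 h.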

Row | MIC [µg/mL] | Structure (SMILES)
2 | > 400 | C[Si]1(C)OB(O)c2ccc(C(F)(F)F)cc21

test system: Serratia marcescens; assay: Antibacterial activity against Serratia marcescens ATCC 13880 measured after 18 hrs by CLSI broth dilution method; format: functional; details: ATCC 13880, 18 h; in short: as §2

Row | MIC [µg/mL] | Structure (SMILES)
3 | > 400 | C[Si]1(C)OB(O)c2ccc(C(F)(F)F)cc21

test system: not listed separately; assay: Dissociation constant, pKa1 of compound in 0.1 M NaOH by potentiometric analysis; format: physicochemical; details: not given

Row | pKa | Structure (SMILES)
4 | 6.6 | C[Si]1(C)OB(O)c2ccc(C(F)(F)F)cc21

test system: Candida parapsilosis; assay: Antifungal activity against Candida parapsilosis ATCC 22019 assessed as decrease in fungal cell growth at 0.78 to 12.5 mg/L incubated for 24 hrs by CLSI broth dilution method; format: functional; details: Lodderomyces parapsilosis, ATCC 22019, 24 h
In short: (§3)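 Yeast broth dilution in RPMI 1640 with 2% glucose, compounds in DMSO. Yeasts pre-grown on Sabouraud dextrose agar. Growth read after 35 °C, 24 h.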

Row | MIC [µg/mL] | Structure (SMILES)
5 | 100 (≈ 406 µM) | C[Si]1(C)OB(O)c2ccc(C(F)(F)F)cc21

test system: Meyerozyma guilliermondii; assay: Antifungal activity against Candida guilliermondii IBA 155 assessed as decrease in fungal cell growth at 0.78 to 12.5 mg/L incubated for 24 hrs by CLSI broth dilution method; format: functional; details: IBA 155, 24 h; in short: as §3

Row | MIC [µg/mL] | Structure (SMILES)
6 | 200 (≈ 813 µM) | C[Si]1(C)OB(O)c2ccc(C(F)(F)F)cc21

test system: Candida albicans; assay: Antifungal activity against Candida albicans ATCC 90028 assessed as diameter of zone inhibition incubated for 24 hrs by CLSI disc diffusion method; format: functional; details: not given
In short: (§4)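 Yeast disc diffusion on Mueller-Hinton agar supplemented with 2% glucose and 0.5 mg/L methylene blue. Compounds in DMSO. Yeasts subcultured on Sabouraud dextrose agar before testing. Zones read after 35 °C, 24 h.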

Row | Structure (SMILES) | diameter of the inhibition zone (DIZ) [mm]
7 | C[Si]1(C)OB(O)c2ccc(C(F)(F)F)cc21 | 14

test system: Candida parapsilosis; assay: Antifungal activity against Candida parapsilosis ATCC 22019 assessed as diameter of zone inhibition incubated for 24 hrs by CLSI disc diffusion method; format: functional; details: not given; in short: as §4

Row | Structure (SMILES) | diameter of the inhibition zone (DIZ) [mm]
8 | C[Si]1(C)OB(O)c2ccc(C(F)(F)F)cc21 | 12

test system: Candida tropicalis; assay: Antifungal activity against Candida tropicalis IBA 171 assessed as diameter of zone inhibition incubated for 24 hrs by CLSI disc diffusion method; format: functional; details: not given; in short: as §4

Row | Structure (SMILES) | diameter of the inhibition zone (DIZ) [mm]
9 | C[Si]1(C)OB(O)c2ccc(C(F)(F)F)cc21 | 13

test system: Meyerozyma guilliermondii; assay: Antifungal activity against Candida guilliermondii IBA 155 assessed as diameter of zone inhibition incubated for 24 hrs by CLSI disc diffusion method; format: functional; details: not given; in short: as §4

Row | Structure (SMILES) | diameter of the inhibition zone (DIZ) [mm]
10 | C[Si]1(C)OB(O)c2ccc(C(F)(F)F)cc21 | 16

test system: Pichia kudriavzevii; assay: Antifungal activity against Candida krusei ATCC 6258 assessed as diameter of zone inhibition incubated for 24 hrs by CLSI disc diffusion method; format: functional; details: not given; in short: as §4

Row | Structure (SMILES) | diameter of the inhibition zone (DIZ) [mm]
11 | C[Si]1(C)OB(O)c2ccc(C(F)(F)F)cc21 | 13

test system: Staphylococcus aureus; assay: Antibacterial activity against Staphylococcus aureus ATCC 6538P measured after 18 hrs by CLSI broth dilution method; format: functional; details: not given; in short: as §2

Row | MIC [µg/mL] | Structure (SMILES)
12 | 50 (≈ 203 µM) | C[Si]1(C)OB(O)c2ccc(C(F)(F)F)cc21

test system: Enterococcus faecalis; assay: Antibacterial activity against Enterococcus faecalis ATCC 29212 measured after 18 hrs by CLSI broth dilution method; format: functional; details: ATCC 29212, 18 h; in short: as §2

Row | MIC [µg/mL] | Structure (SMILES)
13 | 50 (≈ 203 µM) | C[Si]1(C)OB(O)c2ccc(C(F)(F)F)cc21

test system: Enterococcus faecium; assay: Antibacterial activity against Enterococcus faecium ATCC 6057 measured after 18 hrs by CLSI broth dilution method; format: functional; details: ATCC 6057, 18 h; in short: as §2

Row | MIC [µg/mL] | Structure (SMILES)
14 | 25 (≈ 102 µM) | C[Si]1(C)OB(O)c2ccc(C(F)(F)F)cc21

test system: Staphylococcus epidermidis; assay: Antibacterial activity against Staphylococcus epidermidis ATCC 12228 assessed as diameter of zone inhibition measured after 18 hrs by CLSI disc diffusion method; format: functional; details: not given; in short: as §1

Row | Structure (SMILES) | diameter of the inhibition zone (DIZ) [mm]
15 | C[Si]1(C)OB(O)c2ccc(C(F)(F)F)cc21 | 20

test system: Enterococcus faecalis; assay: Antibacterial activity against Enterococcus faecalis ATCC 29212 assessed as diameter of zone inhibition measured after 18 hrs by CLSI disc diffusion method; format: functional; details: not given; in short: as §1

Row | Structure (SMILES) | diameter of the inhibition zone (DIZ) [mm]
16 | C[Si]1(C)OB(O)c2ccc(C(F)(F)F)cc21 | 12

test system: Enterococcus faecium; assay: Antibacterial activity against Enterococcus faecium ATCC 6057 assessed as diameter of zone inhibition measured after 18 hrs by CLSI disc diffusion method; format: functional; details: not given; in short: as §1

Row | Structure (SMILES) | diameter of the inhibition zone (DIZ) [mm]
17 | C[Si]1(C)OB(O)c2ccc(C(F)(F)F)cc21 | 14

test system: Bacillus subtilis; assay: Antibacterial activity against Bacillus subtilis ATCC 6633 assessed as diameter of zone inhibition measured after 18 hrs by CLSI disc diffusion method; format: functional; details: not given; in short: as §1

Row | Structure (SMILES) | diameter of the inhibition zone (DIZ) [mm]
18 | C[Si]1(C)OB(O)c2ccc(C(F)(F)F)cc21 | 47

test system: Klebsiella pneumoniae; assay: Antibacterial activity against Klebsiella pneumoniae ATCC 13883 measured after 18 hrs by CLSI broth dilution method; format: functional; details: ATCC 13883, 18 h; in short: as §2

Row | MIC [µg/mL] | Structure (SMILES)
19 | > 400 | C[Si]1(C)OB(O)c2ccc(C(F)(F)F)cc21

test system: Proteus mirabilis; assay: Antibacterial activity against Proteus mirabilis ATCC 12453 measured after 18 hrs by CLSI broth dilution method; format: functional; details: ATCC 12453, 18 h; in short: as §2

Row | MIC [µg/mL] | Structure (SMILES)
20 | > 400 | C[Si]1(C)OB(O)c2ccc(C(F)(F)F)cc21

test system: Enterobacter cloacae; assay: Antibacterial activity against Enterobacter cloacae DSM 6234 measured after 18 hrs by CLSI broth dilution method; format: functional; details: DSM 6234, 18 h; in short: as §2

Row | MIC [µg/mL] | Structure (SMILES)
21 | > 400 | C[Si]1(C)OB(O)c2ccc(C(F)(F)F)cc21

test system: Bordetella bronchiseptica; assay: Antibacterial activity against Bordetella bronchiseptica ATCC 4617 measured after 18 hrs by CLSI broth dilution method; format: functional; details: ATCC 4617, 18 h; in short: as §2

Row | MIC [µg/mL] | Structure (SMILES)
22 | 400 (≈ 1630 µM) | C[Si]1(C)OB(O)c2ccc(C(F)(F)F)cc21

test system: Acinetobacter baumannii; assay: Antibacterial activity against Acinetobacter baumannii ATCC 19606 measured after 18 hrs by CLSI broth dilution method; format: functional; details: ATCC 19606, 18 h; in short: as §2

Row | MIC [µg/mL] | Structure (SMILES)
23 | 400 (≈ 1630 µM) | C[Si]1(C)OB(O)c2ccc(C(F)(F)F)cc21

test system: Stenotrophomonas maltophilia; assay: Antibacterial activity against Stenotrophomonas maltophilia ATCC 13637 measured after 18 hrs by CLSI broth dilution method; format: functional; details: ATCC 13637, 18 h; in short: as §2

Row | MIC [µg/mL] | Structure (SMILES)
24 | 400 (≈ 1630 µM) | C[Si]1(C)OB(O)c2ccc(C(F)(F)F)cc21

test system: Burkholderia cepacia; assay: Antibacterial activity against Burkholderia cepacia ATCC 25416 measured after 18 hrs by CLSI broth dilution method; format: functional; details: ATCC 25416, 18 h; in short: as §2

Row | MIC [µg/mL] | Structure (SMILES)
25 | > 400 | C[Si]1(C)OB(O)c2ccc(C(F)(F)F)cc21

test system: Escherichia coli; assay: Antibacterial activity against Escherichia coli ATCC 25922 assessed as diameter of zone inhibition measured after 18 hrs by CLSI disc diffusion method; format: functional; details: not given; in short: as §1

Row | Structure (SMILES) | diameter of the inhibition zone (DIZ)
26 | C[Si]1(C)OB(O)c2ccc(C(F)(F)F)cc21 | inactive

test system: Proteus mirabilis; assay: Antibacterial activity against Proteus mirabilis ATCC 12453 assessed as diameter of zone inhibition measured after 18 hrs by CLSI disc diffusion method; format: functional; details: not given; in short: as §1

Row | Structure (SMILES) | diameter of the inhibition zone (DIZ)
27 | C[Si]1(C)OB(O)c2ccc(C(F)(F)F)cc21 | inactive

test system: Acinetobacter baumannii; assay: Antibacterial activity against Acinetobacter baumannii ATCC 19606 assessed as diameter of zone inhibition measured after 18 hrs by CLSI disc diffusion method; format: functional; details: not given; in short: as §1

Row | Structure (SMILES) | diameter of the inhibition zone (DIZ) [mm]
28 | C[Si]1(C)OB(O)c2ccc(C(F)(F)F)cc21 | 13

test system: Burkholderia cepacia; assay: Antibacterial activity against Burkholderia cepacia ATCC 25416 assessed as diameter of zone inhibition measured after 18 hrs by CLSI disc diffusion method; format: functional; details: not given; in short: as §1

Row | Structure (SMILES) | diameter of the inhibition zone (DIZ)
29 | C[Si]1(C)OB(O)c2ccc(C(F)(F)F)cc21 | inactive

test system: Bordetella bronchiseptica; assay: Antibacterial activity against Bordetella bronchiseptica ATCC 4617 assessed as diameter of zone inhibition measured after 18 hrs by CLSI disc diffusion method; format: functional; details: not given; in short: as §1

Row | Structure (SMILES) | diameter of the inhibition zone (DIZ)
30 | C[Si]1(C)OB(O)c2ccc(C(F)(F)F)cc21 | inactive

test system: Escherichia coli; assay: Antibacterial activity against Escherichia coli ATCC 25922 assessed as fold reduction of MIC in presence of efflux pump inhibitor PAbetaN incubated for 18 hrs by CLSI broth microdilution method; format: functional; details: not given
In short: (§5)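 MICs determined with and without PAβN at 50 mg/L in Mueller-Hinton broth containing 1 mM MgSO₄. 2-fold serial dilutions per CLSI. Fold change taken from the paired MICs after 35 °C, 18 h.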

Row | Structure (SMILES) | fold change (FC)
31 | C[Si]1(C)OB(O)c2ccc(C(F)(F)F)cc21 | 16

test system: Klebsiella pneumoniae; assay: Antibacterial activity against Klebsiella pneumoniae ATCC 13883 assessed as fold reduction of MIC in presence of efflux pump inhibitor PAbetaN incubated for 18 hrs by broth microdilution method; format: functional; details: not given; in short: as §5

Row | Structure (SMILES) | fold change (FC)
32 | C[Si]1(C)OB(O)c2ccc(C(F)(F)F)cc21 | 16

test system: Proteus mirabilis; assay: Antibacterial activity against Proteus mirabilis ATCC 12453 assessed as fold reduction of MIC in presence of efflux pump inhibitor PAbetaN incubated for 18 hrs by broth microdilution method; format: functional; details: not given; in short: as §5

Row | Structure (SMILES) | fold change (FC)
33 | C[Si]1(C)OB(O)c2ccc(C(F)(F)F)cc21 | 2

test system: Stenotrophomonas maltophilia; assay: Antibacterial activity against Stenotrophomonas maltophilia ATCC 13637 assessed as fold reduction of MIC in presence of efflux pump inhibitor PAbetaN incubated for 18 hrs by broth microdilution method; format: functional; details: not given; in short: as §5

Row | Structure (SMILES) | fold change (FC)
34 | C[Si]1(C)OB(O)c2ccc(C(F)(F)F)cc21 | 16

test system: Klebsiella pneumoniae; details: ATCC 13883

Row | Structure (SMILES) | DIZ
35 | C[Si]1(C)OB(O)c2ccc(C(F)(F)F)cc21 | inactive

test system: Serratia marcescens; details: ATCC 13880

Row | Structure (SMILES) | DIZ
36 | C[Si]1(C)OB(O)c2ccc(C(F)(F)F)cc21 | inactive
